“Also recorded” adds a separate entry of the source.
Assays:
SA 452 [1] = settings: for FICI: antibiotic + surfactin; for Fold Change: MIC of antibiotic, alone vs with surfactin
ATCC 25923 [2] = settings: for Fold Change: MIC of antibiotic, alone vs with surfactin; for FICI: antibiotic + surfactin
SA 452 [3] = experiment: Mutant prevention concentration, SA 452; assay type: cell-based, S. aureus
[4] = test system: S. aureus (ATCC 25923 and MRSA SA 452); experiment: Mutant prevention / resistance selection, both strains; assay type: cell-based; settings: combination of oxacillin and surfactin
In short: (§1)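 Strains were grown 24 h in MH broth, centrifuged at 4000×g for 10 min and resuspended to 1×1010 CFU/mL. […] MPC was the lowest concentration preventing colonies. MPC/MIC ratio defined the mutant selection window.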

ATCC 25923 [5] = experiment: Mutant prevention concentration, ATCC 25923; assay type: cell-based, S. aureus
In short: as §1

[6] = test system: S. aureus (ATCC 25923 and MRSA SA 452); experiment: Checkerboard assay, both strains; assay type: cell-based; settings: for Conversion of resistance to sensitivity by surfactin: addition of at least 64 μg/mL of surfactin, ATCC 25923 and MRSA; for Interaction with surfactin (in words): S. aureus (ATCC 25923 and MRSA)

SMILES | FICI (SA 452 [1]) | Fold Change (ATCC 25923 [2]) | FICI (ATCC 25923 [2]) | Interaction with surfactin (in words) (ATCC 25923 [2]) | MIC/MPC (SA 452 [3]; oxacillin alone, SA 452) | MIC (SA 452 [3]; oxacillin alone, SA 452, unit not in table) | Decrease of MPC/MIC value (SA 452 [3]; with surfactin vs oxacillin alone, MRSA) [fold] | Mutant selection window (MSW), in words [4] | MIC/MPC (text: MPC/MIC ratio) (ATCC 25923 [5]; oxacillin alone) | MIC (ATCC 25923 [5]; oxacillin alone, unit not in table) | Decrease of MPC/MIC value (ATCC 25923 [5]; with 64 μg/mL of surfactin vs oxacillin alone) [fold] | Interaction with surfactin (in words) (SA 452 [1]) | Conversion of resistance to sensitivity by surfactin [6] | Interaction with surfactin (in words) [6] | Fold Change (SA 452 [1])
CC[C@H]1OC(=O)[C@H](C)[C@@H](O[C@H]2C[C@@](C)(OC)[C@@H](O)[C@H](C)O2)[C@H](C)[C@@H](O[C@@H]2O[C@H](C)C[C@H](N(C)C)[C@H]2O)[C@](C)(O)C[C@@H](C)C(=O)[C@H](C)[C@@H](O)[C@]1(C)O [Erythromycin] | 2 |  |  |  |  |  |  |  |  |  |  |  |  |  | 
Cc1onc(-c2ccccc2)c1C(=O)N[C@@H]1C(=O)N2[C@@H]1SC(C)(C)[C@@H]2C(=O)O [Oxacillin] | 0.156 | 8 | 0.25 | synergistic effects | >32 | 8 | ≥ 2 | narrowed the MSW for oxacillin against MRSA | 32 | 0.5 | 8 | significantly synergistic effects | converted them to sensitivity | synergies; also recorded: synergistic effects | 
CC1(C)S[C@@H]2[C@H](NC(=O)[C@H](N)c3ccccc3)C(=O)N2[C@H]1C(=O)O [Ampicillin] | 0.133 | 8 |  | synergistic effects |  |  |  |  |  |  |  | significantly synergistic effects | converted them to sensitivity | synergies; also recorded: synergistic effects | 128
CN(C)[C@@H]1C(O)=C(C(N)=O)C(=O)[C@@]2(O)C(O)=C3C(=O)c4c(O)cccc4[C@@](C)(O)[C@H]3C[C@@H]12 [Tetracycline] | 0.133 | 16 | 0.188 | synergistic effects |  |  |  |  |  |  |  | significantly synergistic effects | converted them to sensitivity | synergies; also recorded: synergistic effects | 128
CNC(C)C1CCC(N)C(OC2C(N)CC(N)C(OC3OCC(C)(O)C(NC)C3O)C2O)O1 (stereo not drawn) [Gentamicin] | 0.25 |  |  |  |  |  |  |  |  |  |  | significantly synergistic effects |  |  | 
O=C(O)c1cn(C2CC2)c2cc(N3CCNCC3)c(F)cc2c1=O [Ciprofloxacin] | 2 |  |  |  |  |  |  |  |  |  |  |  |  |  | 

From article PMC10674630 (Diabetes, Metabolic Syndrome and Obesity, 2023)
